# Assay results collected from several papers.
# Protocols differ between the studies behind these lines.
Compound,tested on,assay,test system,conditions,endpoint,result
CC(C)=CCC[C@](C)(O[C@@H]1O[C@H](CO)[C@@H](O)[C@H](O)[C@H]1O)[C@H]1CC[C@]2(C)[C@@H]1[C@H](O)C[C@@H]1[C@@]3(C)CC[C@H](O)C(C)(C)[C@@H]3CC[C@]12C,,,"mouse, plasma","intravenous, 2 mg/kg",AUC(0-t),1080 ng·h/mL
N=C(N)NCCC[C@H](NC(=O)[C@H](Cc1ccccc1)NC(=O)[C@H](CCC(N)=O)NC(=O)OCc1ccccc1)C(=O)c1nccs1,,,"female C57BL/6 mouse, plasma","intranasal, 5 mg/kg",AUC(0-inf),129 ng·h/mL
CC(C)CC(=O)OC[C@H]1O[C@@](C#N)(c2ccc3c(N)ncnn23)[C@H](O)[C@@H]1O,,metabolic stability,"rat, blood","5 µM, whole blood",half-life,0.761 min
O=C(Nc1ccc([N+](=O)[O-])cc1Cl)c1cc(Cl)ccc1O,HeLa-ACE2,"cell growth or viability, ATP luminescence",,72 h,CC50,8.73 µM
COc1cc(C(=O)c2nc(-c3cccc4[nH]ccc34)c[nH]2)cc(OC)c1OC,,chemical stability,PBS,"5 µM, pH 6",half-life,> 1020 min
CC(=O)c1c(C)c2cnc(Nc3ccc(C4CCN(CCS(C)(=O)=O)CC4)cn3)nc2n(C2CCCC2)c1=O,,metabolic stability,"rat, liver S9",,half-life,866 min
CC[C@H](C)[C@H](NC(=O)[C@H](Cc1ccccc1)NC(=O)[C@H](CCC(=O)O)NC(=O)[C@H](CCCCN)NC(=O)[C@H](C)NC(=O)[C@H](C)NC(=O)[C@H](CCC(N)=O)NC(=O)CNC(=O)[C@H](CCC(=O)O)NC(=O)[C@H](CC(C)C)NC(=O)[C@H](Cc1ccc(O)cc1)NC(=O)[C@H](CO)NC(=O)[C@H](CO)NC(=O)[C@@H](NC(=O)[C@H](CC(=O)O)NC(=O)[C@H](CO)NC(=O)[C@@H](NC(=O)[C@H](Cc1ccccc1)NC(=O)[C@@H](NC(=O)CNC(=O)[C@H](CCC(=O)O)NC(=O)[C@H](C)NC(=O)N(N)Cc1c[nH]cn1)[C@@H](C)O)[C@@H](C)O)C(C)C)C(=O)N[C@@H](C)C(=O)N[C@@H](Cc1c[nH]c2ccccc12)C(=O)N[C@@H](CC(C)C)C(=O)N[C@H](C(=O)N[C@@H](CCCNC(=N)N)C(=O)NCC(=O)N[C@@H](CCCNC(=N)N)C(=O)NCC(=O)O)C(C)C,,,"male CD-1 mouse, plasma","intravenous, 1 mg/kg, single dose",AUC(0-inf),2400 ng·h/mL
Cc1[nH]c(C)c(S(=O)(=O)Nc2ccc(S(F)(F)(F)(F)F)cc2)c1C(=O)N1CCC(F)(F)C1,,metabolic stability,"rat, liver microsomes",,half-life,17.6 min
Cc1c2ccncc2c(C)c2c1[nH]c1ccccc12,NCI-H187,"cell growth or viability, resazurin",,5 days,IC50,10.7 µM
